{
  "source": "paper PMC5629310",
  "about": "(Journal of Arthropod-Borne Diseases, 2017)",
  "key": {"[1]": {"system": "Leishmania major promastigotes (vaccine strain MRHO/IR/75/ER)", "settings": "read-out: Anti-promastigote activity IC50; L. major promastigotes; previous compounds 1a-b; ref Tahghighi et al. 2013; cited from earlier work"}, "[2]": {"system": "mouse peritoneal macrophages", "settings": "read-out: Cytotoxicity CC50, previous compounds 1a-b, ref Tahghighi et al. 2013; cited from earlier work"}, "[3]": {"system": "amastigote form of L. major in murine peritoneal macrophages", "settings": "previous compounds 1a-b; result in words; ref Tahghighi et al. 2013; cited from earlier work"}, "[4]": {"system": "Leishmania major promastigotes (vaccine strain MRHO/IR/75/ER)", "test": "Antileishmanial activity against Leishmania major promastigotes", "assay_type": "cell-based", "settings": "for IC50: Leishmania major, 24 h, read-out: Anti-promastigote activity IC50"}, "[5]": {"test": "Toxicity against macrophages", "assay_type": "cell-based, mouse", "settings": "BALB/c, mouse, mouse peritoneal macrophages", "method_in_brief": "(§1)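 BALB/c peritoneal macrophages, collected by PBS lavage, were kept in RPMI 1640 with 10% heat-inactivated FBS, 2mM glutamine and penicillin/streptomycin. Cells were seeded at 2×10^5/well and allowed to adhere. Medium was replaced with a graded series of test compound for 24 h at 37 °C, 5% CO2, with a DMSO negative control. Viability was read by MTT. Two independent experiments were run in triplicate, and CC50 was taken by linear regression.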"}, "[6]": {"system": "mouse peritoneal macrophages", "test": "Toxicity against macrophages", "assay_type": "cell-based", "settings": "CC50 macrophages / IC50 promastigotes", "method_in_brief": "as §1"}},
  "note": "Like-named read-outs stand apart in the source and are kept apart here.",
  "data": [
    {"compound": "O=[N+]([O-])c1ccc(-c2nnc(NCCCO)s2)o1", "note": "[Compound 1a, 3-(5-(5-nitrofuran-2-yl)-1,3,4-thiadiazol-2-ylamino) propan-1-ol]", "values": [
      {"measurement": "IC50", "setting": "[1]", "value": "18 ± 0.2", "unit": "µM"},
      {"measurement": "CC50", "setting": "[2]", "value": 62.3, "unit": "µM"},
      {"measurement": "Number of intracellular amastigotes per macrophage, percentage of macrophage infectivity and infectivity index compared with control group", "setting": "[3]", "value": "decreased"}
    ]},
    {"compound": "O=[N+]([O-])c1ccc(-c2nnc(NCCCO)s2)s1", "note": "[Compound 1b, 3-(5-(5-nitrothiophen-2-yl)-1,3,4-thiadiazol-2-ylamino) propan-1-ol]", "values": [
      {"measurement": "fold more potent than 5-nitrofuran counterpart 1a", "setting": "[4]; promastigote IC50, 1b versus 1a", "value": 6, "unit": "fold"},
      {"measurement": "IC50", "setting": "[1]", "value": "3 ± 0.41", "unit": "µM"},
      {"measurement": "CC50", "setting": "[2]", "value": 42.2, "unit": "µM"},
      {"measurement": "Number of intracellular amastigotes per macrophage, percentage of macrophage infectivity and infectivity index compared with control group", "setting": "[3]", "value": "decreased"}
    ]},
    {"compound": "OC(Cn1cncn1)(Cn1cncn1)c1ccc(F)cc1F", "note": "[Fluconazole, reference compound]", "values": [
      {"measurement": "IC50", "setting": "[4]", "value": "941.1 ± 4.98", "unit": "µM"}
    ]},
    {"compound": "O=[N+]([O-])c1ccc(-c2nnc(N3CCC(O)CC3)s2)s1", "note": "[Compound 5b, 1-(5-(5-nitrothiophen-2-yl)-1,3,4-thiadiazol-2-yl)piperidin-4-ol]", "values": [
      {"measurement": "IC50", "setting": "[4]", "value": "27 ± 0.12", "unit": "µM"},
      {"measurement": "CC50 at 24 h", "setting": "[5]", "value": 63.6, "unit": "µM"},
      {"measurement": "SI (selectivity index CC50/IC50)", "setting": "[6]", "value": 2.35}
    ]},
    {"compound": "O=[N+]([O-])c1ccc(-c2nnc(N3CCC(O)CC3)s2)o1", "note": "[Compound 5a, 1-(5-(5-nitrofuran-2-yl)-1,3,4-thiadiazol-2-yl)piperidin-4-ol]", "values": [
      {"measurement": "IC50", "setting": "[4]", "value": "68.9 ± 0.107", "unit": "µM"},
      {"measurement": "CC50 at 24 h", "setting": "[5]", "value": 78.5, "unit": "µM"},
      {"measurement": "SI (selectivity index CC50/IC50)", "setting": "[6]", "value": 1.14}
    ]}
  ]
}
